Data from the array DNA melting data of Ke et al. (doi:10.1101/2024.01.08.574731).

Key:
[1] = folding enthalpy; higher = less favourable; fluorescence melt of hairpins on a sequencing array, two-state fit; conditions: sodium 0.088 M
Method in brief: (§1)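 In 50 mM Na-HEPES pH 8.0 containing 25 mM NaCl, hairpins from the library on a sequenced MiSeq flow cell were imaged for Cy3 fluorescence at 2.5 °C steps up to 60 °C, with Cy3 and quencher oligos annealed. After normalisation to pre-quench Cy3 and to control constructs, two-state fits with bootstrapping gave melting temperature and folding enthalpy. Four replicates were combined by inverse-variance weighting, and fitted temperatures were shifted up by 9.35 °C to match UV melts.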

[2] = melting temperature; fluorescence melt of hairpins on a sequencing array, two-state fit, raised by 9.35 °C to match UV melts; conditions: sodium 0.088 M
Method in brief: as §1

GTTACACGAAAGTGGAAC (((.(((....))).)))
folding enthalpy [1]: -36.7 kcal/mol | Tm [2]: 56.7 °C

GTTACAGGAAACCGTAAC (((((.(....).)))))
folding enthalpy [1]: -35.6 kcal/mol | Tm [2]: 39.4 °C

GTTACAGGAAACTGTAAC (((((((....)))))))
folding enthalpy [1]: -42.8 kcal/mol | Tm [2]: 55.5 °C

GTTACCGAAAGGTTAAAC ((((((....)))..)))
folding enthalpy [1]: -9.83 kcal/mol | Tm [2]: 30.6 °C

GTTACCGGAAACGGTAAC (((((((....)))))))
folding enthalpy [1]: -42.4 kcal/mol | Tm [2]: 63.2 °C

GTTACGCGAAAGCGAAC (((.(((....))))))
folding enthalpy [1]: -13.7 kcal/mol | Tm [2]: 40 °C

GTTACGCGAAAGCGGAAC (((.(((....))).)))
folding enthalpy [1]: -26.8 kcal/mol | Tm [2]: 67.5 °C

GTTACGGAAACGTAAC ((((((....))))))
folding enthalpy [1]: -38.1 kcal/mol | Tm [2]: 56.8 °C

GTTACGGCGAAAGCCAAC (((..(((....))))))
folding enthalpy [1]: -8.79 kcal/mol | Tm [2]: 25 °C

GTTACGGGAAACCGTAGC (.(((((....))))).)
folding enthalpy [1]: -18.3 kcal/mol | Tm [2]: 48.5 °C

GTTACGTCGAAAGACAAC (((..(((....))))))
folding enthalpy [1]: -10.3 kcal/mol | Tm [2]: 24.5 °C

GTTACTCGAAAGAGGAAC (((.(((....))).)))
folding enthalpy [1]: -36.2 kcal/mol | Tm [2]: 53.6 °C

GTTAGCCCGAAAGGGAAC (((..(((....))))))
folding enthalpy [1]: -11.5 kcal/mol | Tm [2]: 28.1 °C

GTTAGCGGAAACGCTAAC (((((((....)))))))
folding enthalpy [1]: -42.7 kcal/mol | Tm [2]: 66.7 °C

GTTAGCGGAAACGCTGAC ((.((((....)))).))
folding enthalpy [1]: -29.4 kcal/mol | Tm [2]: 52.3 °C

GTTAGGAAACTAAC (((((....)))))
folding enthalpy [1]: -15.7 kcal/mol | Tm [2]: 41.4 °C

GTTAGGACGAAAGTCAAC (((..(((....))))))
folding enthalpy [1]: -10.7 kcal/mol | Tm [2]: 28.8 °C

GTTAGGCGAAAGCCAAAC (((.(((....))).)))
folding enthalpy [1]: -15.9 kcal/mol | Tm [2]: 50.3 °C

GTTAGGGGAAACCCTAAC (((((((....)))))))
folding enthalpy [1]: -40.5 kcal/mol | Tm [2]: 57.9 °C

GTTAGGGGAAACTCTAAC (((((.(....).)))))
folding enthalpy [1]: -29.2 kcal/mol | Tm [2]: 38.3 °C

GTTAGGTCGAAAGACAAC (((..(((....))))))
folding enthalpy [1]: -11.1 kcal/mol | Tm [2]: 27.2 °C

GTTAGTCGAAAGACAAAC (((.(((....))).)))
folding enthalpy [1]: -21.9 kcal/mol | Tm [2]: 41.2 °C

GTTAGTCGAAAGACAAC (((.(((....))))))
folding enthalpy [1]: -20.4 kcal/mol | Tm [2]: 39.5 °C

GTTATCCGAAAGGAGAAC (((.(((....))).)))
folding enthalpy [1]: -37.4 kcal/mol | Tm [2]: 51.1 °C

GTTATCGAAAGATAAAC ((((((....))).)))
folding enthalpy [1]: -20.9 kcal/mol | Tm [2]: 32.9 °C

GTTATCGAAAGATATAAC ((((((....)))..)))
folding enthalpy [1]: -11.3 kcal/mol | Tm [2]: 29.3 °C

GTTATGACGAAAGTCAAC (((..(((....))))))
folding enthalpy [1]: -10.5 kcal/mol | Tm [2]: 26.2 °C

GTTATGGGAAACCATGAC ((.((((....)))).))
folding enthalpy [1]: -34.4 kcal/mol | Tm [2]: 43.5 °C

GTTATTCCGAAAGGAAAC (((..(((....))))))
folding enthalpy [1]: -7.61 kcal/mol | Tm [2]: 21.5 °C

GTTATTCGAAAGAAAAAC (((.(((....))).)))
folding enthalpy [1]: -19.6 kcal/mol | Tm [2]: 29.9 °C

GTTATTCGAAAGAAGAAC (((.(((....))).)))
folding enthalpy [1]: -28.3 kcal/mol | Tm [2]: 42.7 °C

GTTATTGAAAAATAAC ((((((....))))))
folding enthalpy [1]: -25 kcal/mol | Tm [2]: 37.5 °C

GTTATTGCGAAAGCAAAC (((..(((....))))))
folding enthalpy [1]: -10.3 kcal/mol | Tm [2]: 29.1 °C

GTTCAAGGAAACTCGAAC ((((.((....)).))))
folding enthalpy [1]: -11.7 kcal/mol | Tm [2]: 28.7 °C

GTTCAAGGAAACTTGAAC (((((((....)))))))
folding enthalpy [1]: -46.1 kcal/mol | Tm [2]: 53.9 °C

GTTCACGAAAGTGATAAC ((((((....)))..)))
folding enthalpy [1]: -10.8 kcal/mol | Tm [2]: 35 °C

GTTCACGGAAACGCGAAC ((((.((....)).))))
folding enthalpy [1]: -47.1 kcal/mol | Tm [2]: 48.3 °C

GTTCACGGAAACGTAAAC (((.(((....))).)))
folding enthalpy [1]: -11.4 kcal/mol | Tm [2]: 34.9 °C

GTTCAGGCGAAAGCCAAC (((..(((....))))))
folding enthalpy [1]: -8.95 kcal/mol | Tm [2]: 26.1 °C

GTTCAGGGAAACTTGAAC (((((.(....).)))))
folding enthalpy [1]: -22.8 kcal/mol | Tm [2]: 40.7 °C

GTTCATGAAAATGAAC ((((((....))))))
folding enthalpy [1]: -33 kcal/mol | Tm [2]: 52 °C

GTTCATGGAAACACGAAC ((((.((....)).))))
folding enthalpy [1]: -28.4 kcal/mol | Tm [2]: 34.4 °C

GTTCATGGAAACGTGAAC (((((.(....).)))))
folding enthalpy [1]: -40.6 kcal/mol | Tm [2]: 46.4 °C

GTTCCACGAAAGTGAAAC (((.(((....))).)))
folding enthalpy [1]: -25.2 kcal/mol | Tm [2]: 43.4 °C

GTTCCCGAAAGGGAAAAC ((((((....)))..)))
folding enthalpy [1]: -10.8 kcal/mol | Tm [2]: 41 °C

GTTCCCGAAAGGGAGAAC ((((((....)))..)))
folding enthalpy [1]: -10.3 kcal/mol | Tm [2]: 38 °C

GTTCCCGAAAGGGGCAAC ((((((....)))..)))
folding enthalpy [1]: -9.18 kcal/mol | Tm [2]: 30.2 °C

GTTCCCGAAAGGGTCAAC ((((((....)))..)))
folding enthalpy [1]: -9.41 kcal/mol | Tm [2]: 26.9 °C

GTTCCCGAAAGGGTTAAC ((((((....)))..)))
folding enthalpy [1]: -8.45 kcal/mol | Tm [2]: 30.1 °C

GTTCCCGGAAACGGGAGC (.(((((....))))).)
folding enthalpy [1]: -26 kcal/mol | Tm [2]: 54.2 °C

GTTCCGCGAAAGCGAAAC (((.(((....))).)))
folding enthalpy [1]: -23.6 kcal/mol | Tm [2]: 53.9 °C

GTTCCGGAAACGGAAC ((((((....))))))
folding enthalpy [1]: -32.4 kcal/mol | Tm [2]: 66.3 °C

GTTCCGGGAAACCGAAAC (((.(((....))).)))
folding enthalpy [1]: -25 kcal/mol | Tm [2]: 38.5 °C

GTTCCGGGAAACTGGAAC (((((.(....).)))))
folding enthalpy [1]: -39.6 kcal/mol | Tm [2]: 52.5 °C

GTTCCTGAAAAGGAAC ((((((....))))))
folding enthalpy [1]: -31.4 kcal/mol | Tm [2]: 57.1 °C

GTTCCTGGAAACAGGAGC (.(((((....))))).)
folding enthalpy [1]: -23.4 kcal/mol | Tm [2]: 48.3 °C

GTTCCTGGAAACGGGAAC (((((.(....).)))))
folding enthalpy [1]: -40.9 kcal/mol | Tm [2]: 50.7 °C

GTTCGAGGAAACTTGAAC ((((.((....)).))))
folding enthalpy [1]: -32.4 kcal/mol | Tm [2]: 44.5 °C

GTTCGAGGAAACTTGAGC (.((.((....)).)).)
folding enthalpy [1]: -20.3 kcal/mol | Tm [2]: 29.9 °C

GTTCGCGAAAGCGAAAC ((((((....))).)))
folding enthalpy [1]: -12.6 kcal/mol | Tm [2]: 55.3 °C

GTTCGCGAAAGCGACAAC ((((((....)))..)))
folding enthalpy [1]: -7.58 kcal/mol | Tm [2]: 34.8 °C

GTTCGCGAAAGCGCAAAC ((((((....)))..)))
folding enthalpy [1]: -7.42 kcal/mol | Tm [2]: 29 °C

GTTCGCGAAAGCGGAAAC ((((((....)))..)))
folding enthalpy [1]: -9.75 kcal/mol | Tm [2]: 36.6 °C

GTTCGCGGAAACACGAAC (((((.(....).)))))
folding enthalpy [1]: -39.7 kcal/mol | Tm [2]: 48.9 °C

GTTCGGGAAACCGAAC ((((((....))))))
folding enthalpy [1]: -38.1 kcal/mol | Tm [2]: 61.1 °C

GTTCGGGGAAACCCAAAC (((.(((....))).)))
folding enthalpy [1]: -23.8 kcal/mol | Tm [2]: 36 °C

GTTCGGGGAAACCTGGAC ((.(.((....)).).))
folding enthalpy [1]: -20.2 kcal/mol | Tm [2]: 36.8 °C

GTTCGGGGAAACTCGAGC (.(((.(....).))).)
folding enthalpy [1]: -19.7 kcal/mol | Tm [2]: 35.9 °C

GTTCGTCGAAAGACCAAC (((.(((....))).)))
folding enthalpy [1]: -15.9 kcal/mol | Tm [2]: 30.9 °C

GTTCGTGAAAACGAAC ((((((....))))))
folding enthalpy [1]: -32 kcal/mol | Tm [2]: 61.9 °C

GTTCGTGGAAACGCGAAC (((((.(....).)))))
folding enthalpy [1]: -41.3 kcal/mol | Tm [2]: 55.3 °C

GTTCTCCCGAAAGGGAAC (((..(((....))))))
folding enthalpy [1]: -9.91 kcal/mol | Tm [2]: 30.6 °C

GTTCTCCGAAAGGATAAC (((.(((....))).)))
folding enthalpy [1]: -26.4 kcal/mol | Tm [2]: 41.2 °C

GTTCTCGAAAGAGAAC ((((((....))))))
folding enthalpy [1]: -35.2 kcal/mol | Tm [2]: 61 °C

GTTCTCGAAAGAGGCAAC ((((((....)))..)))
folding enthalpy [1]: -9.31 kcal/mol | Tm [2]: 26.6 °C

GTTCTCGAAAGAGGGAAC ((((((....)))..)))
folding enthalpy [1]: -17.6 kcal/mol | Tm [2]: 31.4 °C

GTTCTCGAAAGAGTGAAC ((((((....)))..)))
folding enthalpy [1]: -14.7 kcal/mol | Tm [2]: 29.4 °C

GTTCTCGGAAACAAGAAC (((((.(....).)))))
folding enthalpy [1]: -14.8 kcal/mol | Tm [2]: 33.9 °C

GTTCTCGGAAACGAAAAC (((.(((....))).)))
folding enthalpy [1]: -20 kcal/mol | Tm [2]: 29.3 °C

GTTCTCGGAAACGGGAAC ((((.((....)).))))
folding enthalpy [1]: -41.3 kcal/mol | Tm [2]: 51 °C

GTTCTGCGAAAGCAAAAC (((.(((....))).)))
folding enthalpy [1]: -16.7 kcal/mol | Tm [2]: 38.4 °C

GTTCTGGGAAACTGGAAC ((((..(....)..))))
folding enthalpy [1]: -31.9 kcal/mol | Tm [2]: 34.8 °C

GTTCTTCGAAAGAAAAAC (((.(((....))).)))
folding enthalpy [1]: -12.6 kcal/mol | Tm [2]: 25.4 °C

GTTGAACGAAAGTTAAAC (((.(((....))).)))
folding enthalpy [1]: -26.9 kcal/mol | Tm [2]: 41.2 °C

GTTGAAGCGAAAGCTAAC (((..(((....))))))
folding enthalpy [1]: -13.5 kcal/mol | Tm [2]: 34.3 °C

GTTGACGAAAGTCAAAC ((((((....))).)))
folding enthalpy [1]: -13.9 kcal/mol | Tm [2]: 51.3 °C

GTTGACGAAAGTCCGAAC ((((((....)))..)))
folding enthalpy [1]: -10.6 kcal/mol | Tm [2]: 29 °C

GTTGACGAAAGTCGAAAC ((((((....)))..)))
folding enthalpy [1]: -12 kcal/mol | Tm [2]: 30.9 °C

GTTGACGAAAGTCGTAAC ((((((....)))..)))
folding enthalpy [1]: -11.1 kcal/mol | Tm [2]: 32.9 °C

GTTGACGAAAGTCTAAC ((((((....))).)))
folding enthalpy [1]: -14.7 kcal/mol | Tm [2]: 39.7 °C

GTTGACGGAAACGTTGAC ((..(((....)))..))
folding enthalpy [1]: -25.4 kcal/mol | Tm [2]: 37.5 °C
